The series in a line: Permeability of compound by PAMPA at pH 7.4. The format is ADME. The procedure, abridged:
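Parallel artificial membrane permeation assay at pH 7.4, read as permeability in 10^-6 cm/s. Mean of a single triplicate experiment.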
(In PAMPA a lipid-coated filter parts donor from acceptor wells.)

`CS(=O)(=O)c1ccc(C(=O)OCC(=O)NC23CC4CC(CC(C4)C2)C3)cc1[N+](=O)[O-]` registered a permeability of 167 ×10⁻⁶ cm/s. In turn, `CCCN(C(=O)c1csc(-c2ccc(S(C)(=O)=O)c([N+](=O)[O-])c2)n1)c1ccccc1` displayed a permeability of 1620 ×10⁻⁶ cm/s. The compound `Cc1nc(-c2ccc(S(C)(=O)=O)c([N+](=O)[O-])c2)sc1C(=O)N1CCC(C)CC1` came in with a permeability of 912 ×10⁻⁶ cm/s. The same measure, in the same setting: the result for `Cc1nc(-c2ccc(S(C)(=O)=O)c([N+](=O)[O-])c2)sc1C(=O)N1CC2(C)CC1CC(C)(C)C2` (centres undefined) reads 1420 ×10⁻⁶ cm/s; that for `CC1Cc2ccccc2N1C(=O)c1sc(-c2ccc(S(C)(=O)=O)c([N+](=O)[O-])c2)nc1C(F)(F)F` (centres undefined), 43 ×10⁻⁶ cm/s; that for `CS(=O)(=O)c1ccc(-c2nc(C(F)(F)F)c(C(=O)N3CCc4ccccc4C3)s2)cc1[N+](=O)[O-]`, 84 ×10⁻⁶ cm/s. On the same count and under the same terms, with `CN(Cc1ccccc1F)C(=O)c1sc(-c2ccc(S(C)(=O)=O)c([N+](=O)[O-])c2)nc1C(F)(F)F` the figure was 221 ×10⁻⁶ cm/s; with `CN(Cc1ccccc1)C(=O)c1sc(-c2ccc(S(C)(=O)=O)c([N+](=O)[O-])c2)nc1C(F)(F)F`, 1500 ×10⁻⁶ cm/s.

On to `CC1CCN(C(=O)c2sc(-c3ccc(S(C)(=O)=O)c([N+](=O)[O-])c3)nc2C(F)(F)F)CC1`, for which the Papp (read-out: permeability) worked out at 702 ×10⁻⁶ cm/s.

As to `CS(=O)(=O)c1ccc(-c2nc(C(F)(F)F)c(C(=O)N3CCCCC3)s2)cc1[N+](=O)[O-]`, the permeability stood at 791 ×10⁻⁶ cm/s. As to `CS(=O)(=O)c1ccc(-c2ncc(C(=O)N3CCCCC3)s2)cc1[N+](=O)[O-]`, the permeability came out at 287 ×10⁻⁶ cm/s. `CS(=O)(=O)c1ccc(-c2nc(-c3ccccc3)c(C(=O)N3CCCCC3)s2)cc1[N+](=O)[O-]`: the permeability is 971 ×10⁻⁶ cm/s. Same read-out and setting: the result for `CCc1nc(-c2ccc(S(C)(=O)=O)c([N+](=O)[O-])c2)sc1C(=O)N1CCCCC1` reads 657 ×10⁻⁶ cm/s; that for `CS(=O)(=O)c1ccc(-c2ncc(C(=O)NC34CC5CC(CC(C5)C3)C4)s2)cc1[N+](=O)[O-]`, 379 ×10⁻⁶ cm/s. Still for that read-out and setting: with `Cc1nc(-c2ccc(S(C)(=O)=O)c([N+](=O)[O-])c2)sc1C(=O)N1CCCCC1` the figure was 280 ×10⁻⁶ cm/s.

`CC1(C)CC2CC(C)(CN2C(=O)c2sc(-c3ccc(S(C)(=O)=O)c([N+](=O)[O-])c3)nc2C(F)(F)F)C1` (centres undefined) came in with a permeability of 8 ×10⁻⁶ cm/s. On the same count and under the same terms, with `CCc1nc(-c2ccc(S(C)(=O)=O)c([N+](=O)[O-])c2)sc1C(=O)N1CC2(C)CC1CC(C)(C)C2` (centres undefined) the figure was 949 ×10⁻⁶ cm/s; with `CN(Cc1cccc(F)c1)C(=O)c1sc(-c2ccc(S(C)(=O)=O)c([N+](=O)[O-])c2)nc1C(F)(F)F`, 271 ×10⁻⁶ cm/s; with `CN(Cc1cccc(F)c1)C(=O)c1cnc(-c2ccc(S(C)(=O)=O)c([N+](=O)[O-])c2)s1`, 1030 ×10⁻⁶ cm/s.
